These results are taken from ChEMBL document CHEMBL3352689 (J Med Chem, 2014).

A short description of data set [1]: Apparent permeability in human Caco2 cells. Format: ADME, cell-based. Particulars: Caco-2. A general note: Passage across Caco-2 layers is used to estimate intestinal permeability; call rule not given here.
Data set [2] can be described thus: Solubility of the compound in water. Format: physicochemical. The note with it: buffer.
The nature of data set [3]: Solubility of the compound in Britton-Robinson buffer at pH 7. The format is physicochemical.
The target in the next data set is Collagenase 3 (Homo sapiens, UniProt P45452). Description: Inhibition of human recombinant MMP13 using Cy3-PLGLK(Cy5Q)AR-NH2 as substrate after 40 mins by spectrofluorimetry.
The next data set deals with T1, Interstitial collagenase (Homo sapiens, UniProt P03956).
T1 sequence (P03956 whole entry): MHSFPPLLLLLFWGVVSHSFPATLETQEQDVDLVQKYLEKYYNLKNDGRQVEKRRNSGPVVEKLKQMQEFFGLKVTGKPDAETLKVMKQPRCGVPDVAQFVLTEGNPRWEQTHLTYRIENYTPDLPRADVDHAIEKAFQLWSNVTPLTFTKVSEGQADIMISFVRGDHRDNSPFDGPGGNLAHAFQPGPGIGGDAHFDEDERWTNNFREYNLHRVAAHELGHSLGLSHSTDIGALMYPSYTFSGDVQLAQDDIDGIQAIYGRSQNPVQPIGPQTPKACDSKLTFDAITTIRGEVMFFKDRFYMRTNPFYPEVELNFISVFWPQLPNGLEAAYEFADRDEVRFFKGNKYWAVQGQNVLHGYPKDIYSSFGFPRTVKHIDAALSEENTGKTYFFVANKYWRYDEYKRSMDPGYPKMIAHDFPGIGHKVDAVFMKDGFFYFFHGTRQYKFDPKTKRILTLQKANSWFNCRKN
Description: Inhibition of human recombinant MMP1 using Cy3-PLGLK(Cy5Q)AR-NH2 as substrate after 40 mins by spectrofluorimetry. The procedure, abridged:
(§1)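 Human recombinant pro-enzymes were activated with 1 mM APMA at 37 °C, for 2 h (MMP-1) or 18 h (MMP-3). Reactions were stopped with EDTA and read at […] nm. Activity was scaled to no-inhibitor and EDTA controls, and IC50 obtained by iterative fitting.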

Data set [4] has as its target 72 kDa type IV collagenase (Homo sapiens, UniProt P08253). Nature of the data set: Inhibition of human recombinant MMP2 using Cy3-PLGLK(Cy5Q)AR-NH2 as substrate after 40 mins by spectrofluorimetry.
A further data set addresses Stromelysin-1 (Homo sapiens, UniProt P08254). Description: Inhibition of human recombinant MMP3 using Cy3-PLGLK(Cy5Q)AR-NH2 as substrate after 40 mins by spectrofluorimetry. The procedure, abridged:
as §1

The next data set concerns the target T2, Matrilysin (Homo sapiens, UniProt P09237).
T2 sequence (P09237 whole entry): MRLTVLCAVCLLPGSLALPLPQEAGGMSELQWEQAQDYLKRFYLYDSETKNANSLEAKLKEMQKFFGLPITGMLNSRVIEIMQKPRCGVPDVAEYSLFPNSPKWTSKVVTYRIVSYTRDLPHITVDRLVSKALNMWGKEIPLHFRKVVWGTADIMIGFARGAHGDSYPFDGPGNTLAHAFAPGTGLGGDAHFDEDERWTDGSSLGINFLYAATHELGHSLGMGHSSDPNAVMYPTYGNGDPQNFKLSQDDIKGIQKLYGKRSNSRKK
Nature of the data set: Inhibition of human recombinant MMP7 using Cy3-PLGLK(Cy5Q)AR-NH2 as substrate after 40 mins by spectrofluorimetry.

Another data set has as its target Neutrophil collagenase (Homo sapiens, UniProt P22894). Description: Inhibition of human recombinant MMP8 using Cy3-PLGLK(Cy5Q)AR-NH2 as substrate after 40 mins by spectrofluorimetry.
Data set [5] concerns the target Matrix metalloproteinase-9 (Homo sapiens, UniProt P14780). Description: Inhibition of human recombinant MMP9 using Cy3-PLGLK(Cy5Q)AR-NH2 as substrate after 40 mins by spectrofluorimetry.
The target in a further data set is Stromelysin-2 (Homo sapiens, UniProt P09238). Nature of the data set: Inhibition of human recombinant MMP10 using Cy3-PLGLK(Cy5Q)AR-NH2 as substrate after 40 mins by spectrofluorimetry.
Data set [6] has as its target Matrix metalloproteinase-14 (Homo sapiens, UniProt P50281). Nature of the data set: Inhibition of human recombinant GST-tagged MMP14 using Cy3-PLGLK(Cy5Q)AR-NH2 as substrate after 40 mins by spectrofluorimetry.
Data set [7] deals with Disintegrin and metalloproteinase domain-containing protein 17 (Homo sapiens, UniProt P78536). Description: Inhibition of human recombinant TACE using Cy3-PLAQAV(Cy5Q-L-2,3-diaminopropionic acid)-RSSSRNH2 as substrate after 40 mins by spectrofluorimetry.
A further data set deals with Rattus norvegicus. Description: Intrinsic clearance in iv dosed rat. Particulars: in vivo. Format: ADME, organism-based.
A further data set has as its system Liver microsome. Nature of the data set: Metabolic stability in rat liver microsomes. Format: ADME. The procedure, abridged:
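The free acid was incubated with hepatic microsomes of each species. Stability is reported as clearance in μL/min/mg microsomal protein.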
Background: Liver microsomes are a subcellular fraction often used to study metabolism.

Data set [8] can be described thus: Inhibition of cytochrome P450 (unknown origin). Particulars: human. The format is ADME.
The target in data set [9] is Voltage-gated inwardly rectifying potassium channel KCNH2 (Homo sapiens, UniProt Q12809). Description: Inhibition of human ERG.

Values after ≈ are worked out from the molar mass of the structure shown.

Stromelysin-2, sequence (P09238 whole entry): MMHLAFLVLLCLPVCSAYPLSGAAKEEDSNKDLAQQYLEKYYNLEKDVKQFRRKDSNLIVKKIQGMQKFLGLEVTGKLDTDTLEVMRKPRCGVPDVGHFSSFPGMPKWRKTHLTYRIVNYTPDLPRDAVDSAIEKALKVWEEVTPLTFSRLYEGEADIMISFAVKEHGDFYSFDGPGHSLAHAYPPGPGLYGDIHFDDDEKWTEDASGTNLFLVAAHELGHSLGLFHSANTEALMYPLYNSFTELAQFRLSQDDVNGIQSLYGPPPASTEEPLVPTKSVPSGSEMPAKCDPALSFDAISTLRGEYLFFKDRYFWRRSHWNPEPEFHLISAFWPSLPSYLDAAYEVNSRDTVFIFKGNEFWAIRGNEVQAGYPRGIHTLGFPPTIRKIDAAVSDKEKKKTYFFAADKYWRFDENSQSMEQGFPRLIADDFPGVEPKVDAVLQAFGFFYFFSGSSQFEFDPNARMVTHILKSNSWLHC
72 kDa type IV collagenase, sequence (P08253 whole entry): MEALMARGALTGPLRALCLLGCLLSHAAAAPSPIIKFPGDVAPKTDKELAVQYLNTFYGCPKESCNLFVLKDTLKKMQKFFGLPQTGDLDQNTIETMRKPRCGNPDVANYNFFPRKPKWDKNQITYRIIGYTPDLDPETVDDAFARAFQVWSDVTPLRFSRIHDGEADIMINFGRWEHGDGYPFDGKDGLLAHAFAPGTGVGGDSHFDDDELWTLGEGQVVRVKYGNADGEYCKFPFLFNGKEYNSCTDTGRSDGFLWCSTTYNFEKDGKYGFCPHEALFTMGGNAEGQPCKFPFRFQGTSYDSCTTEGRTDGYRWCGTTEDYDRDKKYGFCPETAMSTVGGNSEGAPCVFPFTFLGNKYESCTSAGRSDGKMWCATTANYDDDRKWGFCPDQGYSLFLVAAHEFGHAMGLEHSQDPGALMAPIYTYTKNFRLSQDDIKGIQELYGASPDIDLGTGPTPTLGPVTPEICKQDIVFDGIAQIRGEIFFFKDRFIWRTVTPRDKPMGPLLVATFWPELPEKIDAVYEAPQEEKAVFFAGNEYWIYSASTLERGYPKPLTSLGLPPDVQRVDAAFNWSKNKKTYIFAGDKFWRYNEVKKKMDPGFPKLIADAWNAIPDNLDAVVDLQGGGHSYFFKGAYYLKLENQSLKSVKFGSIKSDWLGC
Neutrophil collagenase, sequence (P22894 whole entry): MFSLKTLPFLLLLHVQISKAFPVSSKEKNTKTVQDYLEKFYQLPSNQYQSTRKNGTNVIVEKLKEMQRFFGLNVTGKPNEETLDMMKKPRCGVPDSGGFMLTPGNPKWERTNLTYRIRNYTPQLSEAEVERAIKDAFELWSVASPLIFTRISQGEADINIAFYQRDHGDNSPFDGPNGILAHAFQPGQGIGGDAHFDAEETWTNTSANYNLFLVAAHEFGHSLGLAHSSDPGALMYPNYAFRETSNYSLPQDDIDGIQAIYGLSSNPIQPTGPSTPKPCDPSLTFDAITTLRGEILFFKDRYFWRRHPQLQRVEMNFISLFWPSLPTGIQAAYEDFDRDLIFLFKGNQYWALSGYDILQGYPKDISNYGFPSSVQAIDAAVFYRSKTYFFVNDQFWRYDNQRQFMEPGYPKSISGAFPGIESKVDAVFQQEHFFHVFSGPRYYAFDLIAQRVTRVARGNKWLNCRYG
Disintegrin and metalloproteinase domain-containing protein 17, sequence (P78536 whole entry, the tested form may be a part): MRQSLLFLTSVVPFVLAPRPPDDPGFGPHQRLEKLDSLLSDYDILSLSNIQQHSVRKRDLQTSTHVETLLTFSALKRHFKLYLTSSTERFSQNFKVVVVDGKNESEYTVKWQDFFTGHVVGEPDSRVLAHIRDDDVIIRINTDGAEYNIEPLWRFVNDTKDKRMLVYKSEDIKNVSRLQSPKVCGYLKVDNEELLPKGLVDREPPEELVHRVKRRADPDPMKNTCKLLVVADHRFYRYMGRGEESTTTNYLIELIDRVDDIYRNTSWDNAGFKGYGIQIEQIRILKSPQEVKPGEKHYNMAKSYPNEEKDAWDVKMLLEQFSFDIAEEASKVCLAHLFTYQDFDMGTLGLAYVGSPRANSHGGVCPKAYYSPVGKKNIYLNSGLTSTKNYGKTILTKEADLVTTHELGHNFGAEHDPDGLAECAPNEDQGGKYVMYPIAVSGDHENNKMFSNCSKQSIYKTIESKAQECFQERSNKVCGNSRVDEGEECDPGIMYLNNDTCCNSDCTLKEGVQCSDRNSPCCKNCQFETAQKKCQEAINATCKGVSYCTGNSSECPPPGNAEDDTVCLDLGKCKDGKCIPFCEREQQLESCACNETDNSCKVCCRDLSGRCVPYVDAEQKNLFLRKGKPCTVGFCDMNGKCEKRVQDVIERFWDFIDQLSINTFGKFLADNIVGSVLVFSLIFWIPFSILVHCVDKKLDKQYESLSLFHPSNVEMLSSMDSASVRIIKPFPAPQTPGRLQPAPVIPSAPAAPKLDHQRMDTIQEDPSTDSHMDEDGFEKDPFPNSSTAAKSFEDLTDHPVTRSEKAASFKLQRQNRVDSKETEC
Stromelysin-1, sequence (P08254 whole entry): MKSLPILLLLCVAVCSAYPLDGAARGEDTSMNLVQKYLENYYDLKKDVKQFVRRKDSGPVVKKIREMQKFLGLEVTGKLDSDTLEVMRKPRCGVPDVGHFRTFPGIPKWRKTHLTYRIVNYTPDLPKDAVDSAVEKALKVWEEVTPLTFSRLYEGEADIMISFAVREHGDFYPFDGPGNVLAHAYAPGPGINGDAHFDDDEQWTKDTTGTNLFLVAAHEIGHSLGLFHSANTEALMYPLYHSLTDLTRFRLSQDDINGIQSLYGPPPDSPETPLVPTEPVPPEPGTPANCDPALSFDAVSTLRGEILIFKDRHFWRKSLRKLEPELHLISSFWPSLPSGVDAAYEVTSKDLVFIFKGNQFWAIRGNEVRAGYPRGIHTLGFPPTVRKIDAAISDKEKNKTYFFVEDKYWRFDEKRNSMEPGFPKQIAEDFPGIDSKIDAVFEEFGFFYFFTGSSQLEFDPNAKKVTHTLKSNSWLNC
Matrix metalloproteinase-9, sequence (P14780 whole entry): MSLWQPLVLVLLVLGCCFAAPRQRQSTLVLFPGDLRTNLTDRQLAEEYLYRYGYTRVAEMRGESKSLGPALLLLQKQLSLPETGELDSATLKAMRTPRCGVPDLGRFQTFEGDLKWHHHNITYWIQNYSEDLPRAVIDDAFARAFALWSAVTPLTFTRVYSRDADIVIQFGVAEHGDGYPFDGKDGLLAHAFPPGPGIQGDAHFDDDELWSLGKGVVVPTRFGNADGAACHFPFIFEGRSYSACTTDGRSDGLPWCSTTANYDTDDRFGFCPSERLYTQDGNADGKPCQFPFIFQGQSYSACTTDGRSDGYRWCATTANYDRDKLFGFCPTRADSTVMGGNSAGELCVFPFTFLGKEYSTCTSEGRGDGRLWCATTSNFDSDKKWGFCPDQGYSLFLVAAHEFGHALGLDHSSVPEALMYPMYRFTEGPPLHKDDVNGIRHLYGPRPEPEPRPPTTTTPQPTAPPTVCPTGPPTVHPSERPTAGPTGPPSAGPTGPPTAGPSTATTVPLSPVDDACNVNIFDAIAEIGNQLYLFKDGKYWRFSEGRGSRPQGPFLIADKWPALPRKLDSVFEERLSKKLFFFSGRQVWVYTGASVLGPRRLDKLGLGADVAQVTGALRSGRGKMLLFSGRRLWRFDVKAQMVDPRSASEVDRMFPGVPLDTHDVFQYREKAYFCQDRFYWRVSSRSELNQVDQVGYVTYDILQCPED
Voltage-gated inwardly rectifying potassium channel KCNH2, sequence (Q12809 whole entry): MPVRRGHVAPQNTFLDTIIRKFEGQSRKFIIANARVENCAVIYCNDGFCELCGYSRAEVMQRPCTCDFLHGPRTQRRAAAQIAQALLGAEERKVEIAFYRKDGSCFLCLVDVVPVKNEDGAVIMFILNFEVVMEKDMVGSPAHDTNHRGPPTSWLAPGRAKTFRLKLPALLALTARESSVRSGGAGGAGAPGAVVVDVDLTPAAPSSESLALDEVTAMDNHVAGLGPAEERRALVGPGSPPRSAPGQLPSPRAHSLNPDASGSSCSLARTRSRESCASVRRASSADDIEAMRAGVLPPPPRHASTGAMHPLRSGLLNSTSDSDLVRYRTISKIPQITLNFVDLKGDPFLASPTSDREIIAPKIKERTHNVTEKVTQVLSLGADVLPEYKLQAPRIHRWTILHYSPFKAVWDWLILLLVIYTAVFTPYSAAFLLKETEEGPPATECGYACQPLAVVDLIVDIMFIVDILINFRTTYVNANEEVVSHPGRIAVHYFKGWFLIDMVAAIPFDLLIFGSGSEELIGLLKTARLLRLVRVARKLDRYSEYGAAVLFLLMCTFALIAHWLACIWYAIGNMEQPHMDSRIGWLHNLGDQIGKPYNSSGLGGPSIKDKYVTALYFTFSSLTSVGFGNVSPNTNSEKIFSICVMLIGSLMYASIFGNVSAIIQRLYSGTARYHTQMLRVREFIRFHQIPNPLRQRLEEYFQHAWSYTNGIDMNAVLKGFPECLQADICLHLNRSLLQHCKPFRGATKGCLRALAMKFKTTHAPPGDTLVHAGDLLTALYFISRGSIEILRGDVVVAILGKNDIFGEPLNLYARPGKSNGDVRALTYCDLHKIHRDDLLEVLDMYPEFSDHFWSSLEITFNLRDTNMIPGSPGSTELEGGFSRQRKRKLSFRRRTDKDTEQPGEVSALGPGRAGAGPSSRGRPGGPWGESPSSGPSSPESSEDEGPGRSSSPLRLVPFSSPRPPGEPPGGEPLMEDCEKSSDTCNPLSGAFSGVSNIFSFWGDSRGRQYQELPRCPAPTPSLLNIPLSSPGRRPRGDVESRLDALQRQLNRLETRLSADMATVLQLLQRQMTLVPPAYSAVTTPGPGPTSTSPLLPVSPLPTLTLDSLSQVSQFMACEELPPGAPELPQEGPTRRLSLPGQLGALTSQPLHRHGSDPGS

One may read the Papp as a coefficient for how fast a substance crosses the barrier. What is called solubility is the dissolved amount per volume that the medium holds. Higher therefore signals a readily soluble substance. What is called IC50 is the concentration at which inhibition is half-maximal. For the compound `COc1cccc(CNC(=O)c2nc3ccc(F)c(OCCc4ccc(C(=O)O)cc4)c3c(=O)[nH]2)c1`, the Papp in data set [1] turned out to be 4.77 ×10⁻⁶ cm/s. Moreover, the solubility result in [2] is “Insoluble”; in data set [3], 0.7 µg/mL (≈ 1.42 µM). In addition, the IC50 at Collagenase 3 is 3.9 pM; on Interstitial collagenase, over 10 µM; in data set [4], 5.3 µM; on Stromelysin-1, 4 µM; at Matrilysin, over 10 µM; at Neutrophil collagenase, 0.72 µM. Moreover, the IC50 in data set [5] was over 10 µM; on Stromelysin-2, 0.16 µM; in data set [6] it was over 10 µM; in [7] it was over 10 µM. Also, in the data set on Rattus norvegicus, the CL turned out to be 28.3 mL/min/kg. The compound further had a Microsomal clearance in the data set with Liver microsome of 70 µL/min/mg. Also, the “inhibition (INH)” value in data set [8] and in data set [9] was “Not Active” throughout.
